Data reported in paper PMC4607264 (Developmental and comparative immunology, 2014).
Converted amounts (≈) assume the structure as drawn.

Molecular target: DlRBL (Dicentrarchus labrax rhamnose-binding lectin) (Dicentrarchus labrax, UniProt A0A8P4K6Y8)
Test: inhibition of hemagglutination of rabbit erythrocytes by purified lectin
Format: biochemical
Settings: TBS pH 7.4, 5 mM CaCl2; 1% rabbit erythrocytes
Outline: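 Purified lectin (250 μg/ml stock, dialysed in TBS) was serially 2-fold diluted in TBS with 0.1% gelatin. Inhibitor series of monosaccharides, disaccharides and yeast mannan were used at decreasing concentrations starting from 100 mM. Rabbit erythrocytes were washed three times in PBS and suspended at 1% in TBS-gelatin, then added in equal volume. Agglutination was scored after 1 h at 37°C.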

OC[C@H]1OC(O)[C@H](O)[C@@H](O)[C@H]1O (stereo partly drawn) [D-galactose]
Minimum inhibitory concentration: 70.0 mM (≈ 12.6 mg/mL)
